Measured values taken from ChEMBL document CHEMBL2385072, “Development of oleanane-type triterpenes as a new class of HCV entry inhibitors” (J Med Chem, 2013).
The source made the active and inactive calls. No cut-off for these calls is given here.

How the values were obtained:
Hepatitis C virus [1] = experiment: Antiviral activity against pseudo HCV infected in human 293T cells assessed as inhibition of HCV pseudo particles entry at 10 uM after 72 hrs by luciferase reporter gene assay; format: functional, Hepacivirus hominis; details: HEK-293T
Hepatitis C virus [2] = experiment: Antiviral activity against pseudo HCV infected in human 293T cells assessed as inhibition of HCV pseudo particles entry at 5 uM after 72 hrs by luciferase reporter gene assay; format: functional, Hepacivirus hominis; details: HEK-293T
Hepatitis C virus [3] = experiment: Antiviral activity against pseudo HCV infected in human 293T cells assessed as inhibition of HCV pseudo particles entry at 1 uM after 72 hrs by luciferase reporter gene assay; format: functional, Hepacivirus hominis; details: HEK-293T
Hepacivirus hominis [4] = experiment: Binding affinity to HCV envelope protein E2 protein by SPR method
Method in brief: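 E2 loaded on streptavidin-coated biosensors and exposed to compound at 3.125–100 μM to obtain binding curves and K_D. Competition was also tested as E2 binding to a biotin-labelled compound chip in the presence of free compound at varied doses.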

[5] = Inhibition of HCV envelope protein E2 protein interaction with CD81 receptor (unknown origin) by BIAcore assay; set-up: species or system Hepacivirus hominis
Method in brief: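 BIAcore: E2 immobilized on a streptavidin sensor via SA–biotin and exposed to CD81 at 40.9–654.5 nM to fit K_D. CD81 was also tested together with compound.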

Hepacivirus hominis [6] = experiment: Binding affinity to HCV envelope protein E2 protein by pull down assay
Method in brief: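 Biotin-labelled probe incubated with lysate of HCVpp-packaging cells and captured on streptavidin agarose. Free biotin and unlabelled compound served as parallel probes. For competition, excess free compound was added to the lysate. Bound E2 was detected.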

Hepatitis C virus [7] = experiment: Antiviral activity against pseudo HCV infected in human Huh7 cells at 10 uM after 72 hrs; format: functional, organism-based; details: Hepacivirus hominis, Huh-7
Method in brief: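 Post-entry: Huh7 cells infected with HCVpp at 37 °C for 6 h, washed, then treated with 10 μM compound at 37 °C for 72 h. Normalized to 0.5% DMSO. CD81 antibody 5 nM as control.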

Hepatitis C virus [8] = experiment: Antiviral activity against pseudo HCV infected in human Huh7 cells assessed as inhibition of HCV pseudo particles entry at 10 uM incubated for 3 hrs prior to compound addition measured after 72 hrs; format: functional, organism-based; details: Hepacivirus hominis, Huh-7
Method in brief: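 Post-binding/pre-entry: Huh7 cells incubated with HCVpp at 4 °C for 3 h, washed, then treated with 10 μM compound at 37 °C for 72 h. Normalized to 0.5% DMSO. CD81 antibody 5 nM as control.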

Hepatitis C virus [9] = experiment: Antiviral activity against pseudo HCV infected in human Huh7 cells assessed as inhibition of HCV pseudo particles entry at 10 uM incubated for 3 hrs prior to virus addition measured after 72 hrs; format: functional, organism-based; details: Hepacivirus hominis, Huh-7
Method in brief: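 Pretreatment: Huh7 cells exposed to 10 μM compound for 3 h at 37 °C, washed, then infected with HCVpp for 72 h at 37 °C. Normalized to 0.5% DMSO. CD81 antibody 5 nM as control.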

Hepatitis C virus [10] = experiment: Antiviral activity against pseudo HCV infected in human Huh7 cells assessed as inhibition of HCV pseudo particles entry at 10 uM incubated for 3 hrs; format: functional, organism-based; details: Hepacivirus hominis, Huh-7
Method in brief: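 Prebinding: Huh7 cells exposed to HCVpp plus 10 μM compound at 4 °C for 3 h, washed free of virus and compound, then cultured 72 h at 37 °C. Normalized to 0.5% DMSO. CD81 antibody 5 nM as control.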

Hepatitis C virus [11] = experiment: Antiviral activity against pseudo HCV infected in human Huh7 cells assessed as inhibition of HCV pseudo particles entry at 10 uM after 72 hrs; format: functional, organism-based; details: Hepacivirus hominis, Huh-7
Method in brief: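 Co-treatment: Huh7 cells infected with HCVpp (or VSVpp) with 10 μM compound present throughout, 72 h at 37 °C. Normalized to 0.5% DMSO (final). CD81 antibody (5 nM) was the positive control and an unrelated compound the negative control. Luciferase read-out.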

Hepatitis C virus [12] = experiment: Antiviral activity against pseudo HCV infected in human 293T cells assessed as inhibition of HCV pseudo particles entry after 72 hrs by luciferase reporter gene assay; format: functional, organism-based, Hepacivirus hominis
Method in brief: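 HCVpp (HCV E1/E2 on Env/Vpr-deficient HIV luciferase vector, made in 293T by cotransfection, harvested 72 h) added to 5×10^3 Huh-7 cells/well with compound at final 1 or 5 μM in 1% DMSO; 72 h, 37 °C; luciferase read. Inhibition = 100 − % of DMSO control after uninfected-well background subtraction; VSVpp run in parallel; duplicate, ≥3 experiments.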

[13] = test system: Vesicular stomatitis virus; experiment: Antiviral activity against pseudo VSV infected in human 293T cells assessed as inhibition of vesicular stromatis G protein pseudo particles entry at 5 uM after 72 hrs by luciferase reporter gene assay; format: functional; details: HEK-293T
[14] = test system: Vesicular stomatitis virus; experiment: Antiviral activity against pseudo VSV infected in human 293T cells assessed as inhibition of vesicular stromatis G protein pseudo particles entry at 1 uM after 72 hrs by luciferase reporter gene assay; format: functional; details: HEK-293T

Compound: CC1(C(=O)O)CC[C@]2(C)CC[C@]3(C)C(=CC(=O)[C@@H]4[C@@]5(C)CC[C@H](O)C(C)(C)[C@@H]5CC[C@]43C)[C@@H]2C1 (single isomer, unassigned) [ENOXOLONE]
- inhibition at 10 µM (Hepatitis C virus [1]): 5%

Compound: C=C(C)[C@@H]1CC[C@]2(C(=O)O)CC[C@]3(C)[C@H](CC[C@@H]4[C@@]5(C)CC[C@H](O)C(C)(C)[C@@H]5CC[C@]43C)[C@@H]12 [BETULINIC ACID]
- inhibition at 10 µM (Hepatitis C virus [1]): 75%

Compound: CC1(C)CC[C@]2(C(=O)O)CC[C@]3(C)C(=CC[C@@H]4[C@@]5(C)CC[C@H](O)C(C)(C)[C@@H]5[C@@H](O)C[C@]43C)[C@@H]2C1
- inhibition at 10 µM (Hepatitis C virus [1]): 0%

Compound: CC1(C)CC[C@]2(C(=O)O)CC[C@]3(C)C(=CC[C@@H]4[C@@]5(C)CC[C@H](O)[C@@](C)(C(=O)O)[C@@H]5CC[C@]43C)[C@@H]2C1
- inhibition at 10 µM (Hepatitis C virus [1]): 0%

Compound: CC1(C)CC[C@]2(C(=O)O)[C@H](O)C[C@]3(C)C(=CC[C@@H]4[C@@]5(C)CC[C@H](O)C(C)(C)[C@@H]5CC[C@]43C)[C@H]2C1 [ECHINOCYSTIC ACID]
- inhibition at 5 µM (Hepatitis C virus [2]): 77.7%
- inhibition at 1 µM (Hepatitis C virus [3]): 27.5%
- Activity (Hepacivirus hominis [4]): Dose-dependent effect
- Kd [5]: 24 µM
- Activity (Hepacivirus hominis [6]): Active
- Activity (Hepatitis C virus [7]): inactive
- inhibition (Hepatitis C virus [8]): Active
- inhibition (Hepatitis C virus [9]): Active
- inhibition (Hepatitis C virus [10]): Active
- inhibition (Hepatitis C virus [11]): Active
- inhibition at 10 µM (Hepatitis C virus [1]): 90%
- IC50 (Hepatitis C virus [12]): 1.4 µM
- inhibition at 5 µM [13]: 9%
- inhibition at 1 µM [14]: 7.2%

Compound: CC(=O)O[C@H]1CC[C@]2(C)[C@H]3CC=C4[C@@H]5CC(C)(C)CC[C@]5(C(=O)O)CC[C@@]4(C)[C@]3(C)CC[C@H]2C1(C)C [ACETYL OLEANOLIC ACID]
- inhibition at 10 µM (Hepatitis C virus [1]): 10%

Compound: CC1(C)CC[C@]2(C(=O)O)CC[C@]3(C)C(=CC[C@@H]4[C@@]5(C)CC[C@H](OC6O[C@H](CO)[C@@H](O)[C@H](O)[C@H]6O)[C@@](C)(CO)[C@@H]5CC[C@]43C)[C@@H]2C1 (some centres not stated)
- inhibition at 10 µM (Hepatitis C virus [1]): 0%

Compound: CC1(C)CC[C@]2(C(=O)O)CC[C@]3(C)[C@H](C(=O)C[C@@H]4[C@@]5(C)CC[C@H](O)C(C)(C)[C@@H]5CC[C@]43C)[C@@H]2C1
- inhibition at 10 µM (Hepatitis C virus [1]): 50%

Compound: CC1(C)C[C@H]2C3=CC[C@@H]4[C@@]5(C)CC[C@H](O)C(C)(C)[C@@H]5CC[C@@]4(C)[C@]3(C)C[C@@H](O)[C@@]2(C(=O)O)C[C@@H]1O
- inhibition at 10 µM (Hepatitis C virus [1]): 15%
